In ChEMBL document CHEMBL2150985, “Synthesis and antioxidant activity of 1,3,4-oxadiazole tagged thieno[2,3-d]pyrimidine derivatives” (Eur J Med Chem, 2012):
Values after ≈ are worked out from the molar mass of the structure shown.

Legend:
Type in all cases: functional
[1] = Antioxidant activity assessed as inhibition of H2O2 radical scavenging activity at 75 ug/mL by spectrophotometric analysis relative to control
In short: (§1)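 H2O2 (40 mM) prepared in phosphate buffer, pH 7.4. Compounds at […] in phosphate buffer were added to the H2O2 solution. Absorbance of the mixture was read at 230 nm, and percent H2O2 scavenging was calculated.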

[2] = Antioxidant activity assessed as inhibition of H2O2 radical scavenging activity at 25 ug/mL by spectrophotometric analysis relative to control; in short: as §1
[3] = Antioxidant activity assessed as inhibition of nitric oxide free radical production at 100 ug/mL after 150 mins by Griess method relative to control
In short: (§2)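 NO generated from sodium nitroprusside (10 mM) in 0.2 M phosphate buffered saline, pH 7.4, with compound at […]. Incubated 150 min at 25 °C. An aliquot was mixed 1:1 with Griess reagent (1% sulfanilamide, 2% H3PO4, 0.1% naphthylethylenediamine dihydrochloride).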

[4] = Antioxidant activity assessed as inhibition of nitric oxide free radical production at 50 ug/mL after 150 mins by Griess method relative to control; in short: as §2
[5] = test system: Radical scavenging activity; test: Antioxidant activity assessed as inhibition of DPPH free radical production after 30 mins by spectrophotometric analysis
In short: (§3)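 Test compound in methanol added to 0.004% (w/v) methanolic DPPH at a 1:4 volume ratio. Incubated 30 min at room temperature. Absorbance read against blank at 517 nm.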

[6] = Antioxidant activity assessed as inhibition of nitric oxide free radical production at 75 ug/mL after 150 mins by Griess method relative to control; in short: as §2
[7] = test system: Radical scavenging activity; test: Antioxidant activity assessed as inhibition of DPPH free radical production at 75 ug/mL after 30 mins by spectrophotometric analysis relative to control; in short: as §3
[8] = test system: Radical scavenging activity; test: Antioxidant activity assessed as inhibition of DPPH free radical production at 100 ug/mL after 30 mins by spectrophotometric analysis relative to control; in short: as §3
[9] = Antioxidant activity assessed as inhibition of nitric oxide free radical production at 25 ug/mL after 150 mins by Griess method relative to control; in short: as §2
[10] = Antioxidant activity assessed as inhibition of H2O2 radical scavenging activity at 50 ug/mL by spectrophotometric analysis relative to control; in short: as §1
[11] = Antioxidant activity assessed as inhibition of H2O2 radical scavenging activity by spectrophotometric analysis; in short: as §1
[12] = test system: Radical scavenging activity; test: Antioxidant activity assessed as inhibition of DPPH free radical production at 50 ug/mL after 30 mins by spectrophotometric analysis relative to control; in short: as §3
[13] = test system: Radical scavenging activity; test: Antioxidant activity assessed as inhibition of DPPH free radical production at 25 ug/mL after 30 mins by spectrophotometric analysis relative to control; in short: as §3
[14] = Antioxidant activity assessed as inhibition of H2O2 radical scavenging activity at 100 ug/mL by spectrophotometric analysis relative to control; in short: as §1
[15] = Antioxidant activity assessed as inhibition of nitric oxide free radical production after 150 mins by Griess method; in short: as §2

Compound | IC50 [5] [µg/mL] | IC50 [11] [µg/mL] | IC50 [15] [µg/mL] | inhibition [1] [%] | inhibition [2] [%] | inhibition [3] [%] | inhibition [4] [%] | inhibition [6] [%] | inhibition [7] [%] | inhibition [8] [%] | inhibition [9] [%] | inhibition [10] [%] | inhibition [12] [%] | inhibition [13] [%] | inhibition [14] [%]
Cc1c(-c2nnc(-c3ccc(Cl)cc3)o2)sc2ncnc(Nc3ccc(F)cc3F)c12 | 16.35 (≈ 35.9 µM) | 18.26 (≈ 40.1 µM) | 15.98 (≈ 35.1 µM) | 74.5 | 68.4 | 86.2 | 83.3 | 84.6 | 83.3 | 85.8 | 78.2 | 71.7 | 79.7 | 76.4 | 79.7
Cc1c(-c2nnc(-c3ccccc3)o2)sc2ncnc(Nc3ccc(Cl)cc3)c12 | 18.03 (≈ 42.9 µM) | 20.47 (≈ 48.8 µM) | 17.54 (≈ 41.8 µM) | 68.2 | 61.1 | 82.9 | 74.8 | 77.1 | 76.8 | 81.3 | 71.3 | 63.8 | 71.6 | 69.3 | 71.6
Cc1c(-c2nnc(-c3ccccc3)o2)sc2ncnc(Nc3ccc(F)cc3F)c12 | 16.91 (≈ 40.1 µM) | 19.57 (≈ 46.4 µM) | 16.61 (≈ 39.4 µM) | 69 | 63.9 | 85.4 | 79.5 | 82.6 | 79.6 | 83.8 | 75.2 | 65.5 | 77.4 | 73.9 | 72.5
Cc1c(-c2nnc(-c3ccc(Cl)cc3)o2)sc2ncnc(Nc3ccc(F)cc3)c12 | 17.7 (≈ 40.4 µM) | 19.49 (≈ 44.5 µM) | 17.39 (≈ 39.7 µM) | 69.8 | 64.1 | 83.6 | 76.3 | 79.7 | 77.8 | 81.9 | 71.8 | 67.4 | 74.2 | 70.6 | 72.6
Cc1c(-c2nnc(-c3ccc(Cl)cc3)o2)sc2ncnc(Nc3ccc(Cl)cc3)c12 | 19.31 (≈ 42.5 µM) | 21.22 (≈ 46.7 µM) | 18.27 (≈ 40.2 µM) | 65.7 | 58.3 | 79.4 | 70.6 | 74.2 | 73.8 | 77.5 | 68.4 | 62.3 | 68.4 | 64.7 | 69.8
Cc1c(-c2nnc(-c3ccccc3)o2)sc2ncnc(Nc3ccc(F)cc3)c12 | 17.25 (≈ 42.8 µM) | 18.85 (≈ 46.7 µM) | 17.1 (≈ 42.4 µM) | 71.7 | 66.3 | 84.9 | 78.1 | 82.4 | 78.4 | 83.1 | 73.1 | 69.5 | 75.8 | 72.5 | 74.2
O=C1O[C@H]([C@@H](O)CO)C(O)=C1O [ASCORBIC ACID] | 15.11 (≈ 85.8 µM) | 16.35 (≈ 92.8 µM) | 14.75 (≈ 83.7 µM) | 82.4 | 76.4 | 90.4 | 86 | 88.3 | 85.5 | 87.2 | 84.7 | 78.6 | 83.5 | 82.7 | 86.6

Continued, in another order:

IC50 [5] [µg/mL] | IC50 [11] [µg/mL] | IC50 [15] [µg/mL] | Compound | inhibition [1] [%] | inhibition [2] [%] | inhibition [3] [%] | inhibition [4] [%] | inhibition [6] [%] | inhibition [7] [%] | inhibition [8] [%] | inhibition [9] [%] | inhibition [10] [%] | inhibition [12] [%] | inhibition [13] [%] | inhibition [14] [%]
18.25 (≈ 41.7 µM) | 20.74 (≈ 47.4 µM) | 17.14 (≈ 39.1 µM) | Cc1c(-c2nnc(-c3ccccc3)o2)sc2ncnc(Nc3ccc(F)c(Cl)c3)c12 | 67.8 | 60.3 | 82.4 | 74.1 | 78.2 | 74.9 | 79.2 | 72.9 | 63.5 | 72.8 | 68.5 | 70.9
20.92 (≈ 46.7 µM) | 23.54 (≈ 52.5 µM) | 20.14 (≈ 44.9 µM) | Cc1c(-c2nnc(-c3ccc([N+](=O)[O-])cc3)o2)sc2ncnc(Nc3ccc(F)cc3)c12 | 60 | 53.1 | 73.9 | 66.8 | 70.9 | 68.9 | 72.2 | 62 | 56.6 | 64.5 | 59.7 | 64.2
19.57 (≈ 41.4 µM) | 20.18 (≈ 42.7 µM) | 19.41 (≈ 41.1 µM) | Cc1c(-c2nnc(-c3ccc(Cl)cc3)o2)sc2ncnc(Nc3ccc(F)c(Cl)c3)c12 | 68.2 | 61.9 | 79.5 | 69.2 | 74.7 | 71.5 | 76.6 | 64.4 | 64.5 | 67.9 | 63.9 | 71.9
23.7 (≈ 51 µM) | 24.33 (≈ 52.3 µM) | 20.49 (≈ 44.1 µM) | Cc1c(-c2nnc(-c3ccc([N+](=O)[O-])cc3)o2)sc2ncnc(Nc3ccc(Cl)cc3)c12 | 58.1 | 51.4 | 72.4 | 63.5 | 67.6 | 61.4 | 67.8 | 61 | 54 | 58.2 | 52.7 | 63.7
25.69 (≈ 53.2 µM) | 27.76 (≈ 57.5 µM) | 23.3 (≈ 48.3 µM) | Cc1c(-c2nnc(-c3ccc([N+](=O)[O-])cc3)o2)sc2ncnc(Nc3ccc(F)c(Cl)c3)c12 | 50.4 | 45 | 64.3 | 56.5 | 60 | 56.6 | 61.9 | 53.6 | 47.4 | 52.9 | 48.6 | 53.6
19.34 (≈ 41.5 µM) | 22.98 (≈ 49.3 µM) | 19.66 (≈ 42.2 µM) | Cc1c(-c2nnc(-c3ccc([N+](=O)[O-])cc3)o2)sc2ncnc(Nc3ccc(F)cc3F)c12 | 62.8 | 54.4 | 79 | 71.4 | 76.2 | 73.9 | 77.8 | 63.6 | 58.1 | 69.5 | 64.6 | 66.2
